Test results published in ChEMBL document CHEMBL3421532, “Synthesis and antiproliferative activity of α-branched α,β-unsaturated ketones in human hematological and solid cancer cell lines” (Eur J Med Chem, 2015).
Activity calls are given as the source filed them. The rule behind the calls is not given here.

Tests used:
Type in all cases: functional, cell-based
[1] = Antiproliferative activity against human NB4 cells assessed as cell growth inhibition after 48 hrs by XTT assay; conditions: NB-4, 48 h
Summary of the method: (§1)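 NB4 grown in RPMI 1640 with 10% FBS and penicillin/streptomycin, A549 and MCF-7 in DMEM, all at 37 °C and 5% CO2. Cells seeded at 1.5∙10⁴ (NB4) or 1.0∙10⁴ (A549, MCF-7) per well. Adherent lines dosed 24 h after plating, NB4 shortly after. Triplicate concentrations from 0.1 to 100, DMSO control at 0.5% v/v. After 48 h exposure, XTT added for 2 h. A450 minus A690 read, GI50 reported with SE.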

[2] = system: A549; assay: Antiproliferative activity against human A549 cells assessed as cell growth inhibition after 48 hrs by XTT assay; conditions: A549, 48 h; summary of the method: as §1
[3] = system: MCF7; assay: Antiproliferative activity against human MCF7 cells assessed as cell growth inhibition after 48 hrs by XTT assay; conditions: MCF7, 48 h; summary of the method: as §1
[4] = system: A549; assay: Cell cycle arrest in human A549 cells assessed as slight increase in cell accumulation at G2/M phase at 20 uM after 48 hrs by flow cytometry
Summary of the method: (§2)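 Cells seeded in 6-well plates at 1∙10⁶ (NB4) or 0.45∙10⁶ (A549, MCF-7) per well. Treated for 48 h at 10 (NB4, MCF-7), 20 and 30 (A549), or, for NB4, a lower 5; DMSO solvent control. Cell cycle phase distribution and sub-G1 measured by flow cytometry. Mean of two independent experiments.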

[5] = system: A549; assay: Induction of apoptosis in human A549 cells at 20 to 30 uM after 24 to 48 hrs by annexin V binding assay
Summary of the method: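 Cells seeded in 6-well plates at 1∙10⁶ (NB4) or 0.45∙10⁶ (A549, MCF-7) per well. Treated at 5 (NB4), 20 and 30 (A549) or 10 (MCF-7). Apoptotic cell percentage measured by annexin V binding after 24 and 48 h. Mean of two independent experiments.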

[6] = system: A549; assay: Cell cycle arrest in human A549 cells assessed as increase in cell population at S phase at 30 uM after 48 hrs by flow cytometry; summary of the method: as §2
[7] = system: MCF7; assay: Cell cycle arrest in human MCF7 cells assessed as increase in cell population at S phase at 10 uM after 48 hrs by flow cytometry; summary of the method: as §2
[8] = system: A549; assay: Cell cycle arrest in human A549 cells assessed as slight increase in cell population at S phase at 20 uM after 48 hrs by flow cytometry; summary of the method: as §2
[9] = system: MCF7; assay: Cell cycle arrest in human MCF7 cells assessed as increase in cell population at G2/M phase at 10 uM after 48 hrs by flow cytometry; summary of the method: as §2

SMILES	IC50 [1]	IC50 [2]	IC50 [3]	Activity [4]	Activity [5]	Activity [6]	Activity [7]	Activity [8]	Activity [9]
COc1ccc(C(=O)/C(=C\c2ccccc2Cl)COC(=O)c2ccccc2)cc1	20.1 µM	52 µM	36 µM						
COc1ccc(C(=O)/C(=C/C2CCCCC2)COC(=O)c2ccccc2)cc1	10.2 µM	36 µM	13.7 µM						
COc1ccc(C(=O)/C(=C/c2ccc(C(F)(F)F)cc2)CC(C)C)cc1	12.6 µM	> 100 µM	> 100 µM						
C=C(C(=O)c1ccc(OC)cc1)C(O)c1ccccc1Cl (stereo not given)	8.1 µM	28.5 µM	29.6 µM						
C=C(C(=O)c1ccc(OC)cc1)C(OC(C)=O)c1ccccc1F (stereo not given)	9.5 µM	67.3 µM	18 µM						
C/C=C(\COC(=O)c1ccccc1)C(=O)c1ccc(OC)cc1	16.2 µM	> 100 µM	29.8 µM						
C=C(C(=O)c1ccc(OC)cc1)C(O)c1ccccc1F (stereo not given)	6.9 µM	15.7 µM	30.9 µM						
COc1ccc(C(=O)/C(=C/C2CCCCC2)CC(C)OC(C)=O)cc1 (stereo not given)	33.4 µM	98 µM	> 100 µM						
C=C(C(=O)c1ccc(OC)cc1)C(OC(=O)c1ccccc1)c1ccccc1Cl (stereo not given)	8.5 µM	30.5 µM	36 µM						
COc1ccc(C(=O)/C(=C/c2c(F)c(F)c(F)c(F)c2F)CCOC(C)=O)cc1	28.5 µM	58.1 µM	> 100 µM						
C=C(C(=O)c1ccc(OC)cc1)C(OC(=O)c1ccccc1)C1CCCCC1 (stereo not given)	10 µM	62.1 µM	34.3 µM						
C=C(C/C(=C\c1ccc(C)cc1)C(=O)c1ccc(OC)cc1)C(=O)c1ccc(OC)cc1	11.4 µM	43.8 µM	26.9 µM						
COc1ccc(C(=O)/C(=C/c2ccc(C(F)(F)F)cc2)CC2CCCCC2)cc1	18.2 µM	> 100 µM	> 100 µM						
C=C(C(=O)c1ccc(OC)cc1)C(OC(=O)c1ccccc1)C(CC)CC (stereo not given)	13 µM	35.2 µM	17.9 µM						
COc1ccc(C(=O)/C(=C/c2ccc([N+](=O)[O-])cc2)CN2CCOCC2)cc1	5.6 µM	70.1 µM	7 µM						
COc1ccc(C(=O)/C(=C/c2ccc(Cl)cc2Cl)CC(C)C)cc1	14.6 µM	80.3 µM	> 100 µM						
C=C(C(=O)c1ccc(OC)cc1)C(OC(=O)c1ccccc1)c1ccc([N+](=O)[O-])cc1[N+](=O)[O-] (stereo not given)	10 µM	13 µM	> 100 µM	Active					
COc1ccc(C(=O)/C(=C/C2CCCCC2)CN(C)C(=O)c2ccccc2)cc1	32.4 µM	69.7 µM	32.7 µM						
COc1ccc(C(=O)/C(=C/c2ccc(Cl)cc2Cl)CC(C)OC(C)=O)cc1 (stereo not given)	36.8 µM	40.3 µM	> 100 µM						
C=C(C(=O)c1ccc(OC)cc1)C(C)OC(=O)c1ccccc1 (stereo not given)	15.7 µM	> 100 µM	14.5 µM						
C=C(C(=O)c1ccc(OC)cc1)C(OC(C)=O)C(CC)CC (stereo not given)	11.8 µM	32.9 µM	38.9 µM						
C=C(C(=O)c1ccc(OC)cc1)C(O)c1ccc(Cl)cc1Cl (stereo not given)	26.1 µM	70 µM	9 µM						
COc1ccc(C(=O)/C(=C/c2ccc(Cl)cc2Cl)CC2CCCCC2)cc1	48.9 µM	> 100 µM	> 100 µM						
COc1ccc(C(=O)/C(=C/c2ccc(Cl)cc2Cl)CN2CCOCC2)cc1	8.5 µM	> 100 µM	42.3 µM						
CC(=O)OC/C(=C/c1ccccc1F)C(=O)c1ccccc1	8.3 µM	20.3 µM	39.8 µM						
COc1ccc(C(=O)/C(=C/c2ccc(Cl)cc2)CCOC(C)=O)cc1	36.3 µM	86 µM	> 100 µM						
CCC(/C=C(\CCOC(C)=O)C(=O)c1ccc(OC)cc1)CC	91.1 µM	> 100 µM	> 100 µM						
COc1ccc(C(=O)/C(=C/C2CCCCC2)COC(C)=O)cc1	23.3 µM	90 µM	24 µM						

SMILES	IC50 [1]	IC50 [2]	IC50 [3]	Activity [4]	Activity [5]	Activity [6]	Activity [7]	Activity [8]	Activity [9]
CC(=O)OC/C(=C/c1ccc(Cl)cc1Cl)C(=O)c1ccccc1	12.6 µM	74.5 µM	31.7 µM						
COc1ccc(C(=O)/C(=C/c2ccccc2Cl)CCOC(C)=O)cc1	51.6 µM	> 100 µM	> 100 µM						
COc1ccc(C(=O)/C(=C/c2ccc([N+](=O)[O-])cc2)CCOC(C)=O)cc1	> 100 µM	> 100 µM	> 100 µM						
C=C(C/C(=C\c1ccc(C)cc1)C(=O)c1ccccc1)C(=O)c1ccccc1	7.6 µM	20.9 µM	15.9 µM						
C=C(C(=O)c1ccc(OC)cc1)C(OC(=O)c1ccccc1)c1ccc([N+](=O)[O-])cc1 (stereo not given)	13.2 µM	66.6 µM	56.1 µM						
C=C(C(=O)c1ccc(OC)cc1)C(OC(C)=O)c1c(F)c(F)c(F)c(F)c1F (stereo not given)	12.6 µM	14.8 µM	6.7 µM	Active	Active	Active	Active	Active	Active
COc1ccc(C(=O)/C(=C/c2ccccc2F)COC(C)=O)cc1	8.2 µM	22.5 µM	30 µM						
CCC(/C=C(\COC(=O)c1ccccc1)C(=O)c1ccc(OC)cc1)CC	26.8 µM	> 100 µM	28 µM						
C=C(C(=O)c1ccc(OC)cc1)C(OC(C)=O)C1CCCCC1 (stereo not given)	10.5 µM	> 100 µM	14 µM						
CC(=O)OC/C(=C\c1ccc(Cl)cc1Cl)C(=O)c1ccccc1	6.6 µM	97 µM	8.7 µM				Active		Active
COc1ccc(C(=O)/C(=C/c2ccccc2F)CCOC(C)=O)cc1	> 100 µM	> 100 µM	> 100 µM						
C=C(C(=O)c1ccc(OC)cc1)C(OC(=O)c1ccccc1)c1ccccc1[N+](=O)[O-] (stereo not given)	12.7 µM	45.5 µM	11.8 µM						
C=C(C(=O)c1ccc(OC)cc1)C(OC(C)=O)c1ccc([N+](=O)[O-])cc1 (stereo not given)	10.3 µM	21.3 µM	6.1 µM						
C=C(C/C(=C\c1ccc(OC(=O)c2ccccc2)cc1)C(=O)c1ccccc1)C(=O)c1ccccc1	8 µM	44.4 µM	61.6 µM						
COc1ccc(C(=O)/C(=C/c2ccc(Cl)cc2Cl)CN(C)C(=O)c2ccccc2)cc1	24 µM	32.4 µM	39.7 µM						
COc1ccc(C(=O)/C(=C/c2c(F)c(F)c(F)c(F)c2F)CC(C)OC(C)=O)cc1 (stereo not given)	49 µM	91.7 µM	> 100 µM						
COc1ccc(C(=O)/C(=C/c2ccc(Cl)cc2Cl)CCOC(C)=O)cc1	34.8 µM	69.2 µM	83.4 µM						
C=C(C(=O)c1ccc(OC)cc1)C(OC(=O)c1ccccc1)c1c(F)c(F)c(F)c(F)c1F (stereo not given)	12.9 µM	32.1 µM	45.3 µM						
COc1ccc(C(=O)/C(=C/c2ccccc2Cl)COC(=O)c2ccccc2)cc1	7 µM	20.1 µM	9 µM	Active	Active	Active	Active	Active	Active
C=C(C(=O)c1ccc(OC)cc1)C(OC(=O)c1ccccc1)c1ccccc1F (stereo not given)	14.3 µM	73.7 µM	34.2 µM						
COc1ccc(C(=O)/C(=C/C2CCCCC2)CCOC(C)=O)cc1	> 100 µM	> 100 µM	> 100 µM						
C=C(C(=O)c1ccc(OC)cc1OC)C(OC(C)=O)c1ccccc1[N+](=O)[O-] (stereo not given)	8.8 µM	> 100 µM	70.1 µM						
C=C(C(=O)c1ccc(OC)cc1)C(OC(=O)c1ccccc1)c1ccc(Cl)cc1Cl (stereo not given)	9.7 µM	79.2 µM	26.8 µM						
COc1ccc(C(=O)/C(=C/c2ccc(Cl)cc2)CC(C)C)cc1	12.1 µM	> 100 µM	> 100 µM						
CCC(/C=C(\COC(C)=O)C(=O)c1ccc(OC)cc1)CC	9.5 µM	> 100 µM	13.7 µM						
C=C(C/C(=C\c1ccccc1)C(=O)c1ccc(OC)cc1)C(=O)c1ccc(OC)cc1	7.4 µM	22.9 µM	7.4 µM						
COc1ccc(C(=O)/C(=C/c2ccc(Cl)cc2)CC(C)OC(C)=O)cc1 (stereo not given)	62 µM	73.2 µM	> 100 µM						
